# The source made the active and inactive calls. The calls are words filed in the database; no cut-off is given here.
# What was measured:
# [1] = biological target: MAP kinase-activated protein kinase 2 (Homo sapiens) (UniProt P49137); assay: Inhibition of MAPKAPK2 at 1 uM
# Outline: (§1)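 Single-concentration (1 µM) inhibition profiling carried out through a commercial kinase profiler screening service.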
# A549 = assay: Antiproliferative activity against human A549 cells […] by microculture tetrazolium assay; type: functional, cell-based
# Outline: (§2)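 Tumor cells (ATCC) grown in RPMI 1640 with 10% fetal calf serum, 2 mM L-glutamine, penicillin/streptomycin, 10 mM HEPES pH 7.4. Continuous exposure to graded concentrations for four doubling times, then MTT added and incubated 4 h at 37 °C. Formazan dissolved in DMSO, optical density read. IC50 = concentration reducing OD by 50% versus untreated controls.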
# Homo sapiens [2] = organism: Homo sapiens; assay: Inhibition of PKA at 1 uM; outline: as §1
# [3] = biological target: Protein kinase C beta type (Homo sapiens) (UniProt P05771); assay: Inhibition of PKCbeta at 1 uM; outline: as §1
# Sequence of Protein kinase C beta type (Homo sapiens) (P05771 2-671 limits assumed): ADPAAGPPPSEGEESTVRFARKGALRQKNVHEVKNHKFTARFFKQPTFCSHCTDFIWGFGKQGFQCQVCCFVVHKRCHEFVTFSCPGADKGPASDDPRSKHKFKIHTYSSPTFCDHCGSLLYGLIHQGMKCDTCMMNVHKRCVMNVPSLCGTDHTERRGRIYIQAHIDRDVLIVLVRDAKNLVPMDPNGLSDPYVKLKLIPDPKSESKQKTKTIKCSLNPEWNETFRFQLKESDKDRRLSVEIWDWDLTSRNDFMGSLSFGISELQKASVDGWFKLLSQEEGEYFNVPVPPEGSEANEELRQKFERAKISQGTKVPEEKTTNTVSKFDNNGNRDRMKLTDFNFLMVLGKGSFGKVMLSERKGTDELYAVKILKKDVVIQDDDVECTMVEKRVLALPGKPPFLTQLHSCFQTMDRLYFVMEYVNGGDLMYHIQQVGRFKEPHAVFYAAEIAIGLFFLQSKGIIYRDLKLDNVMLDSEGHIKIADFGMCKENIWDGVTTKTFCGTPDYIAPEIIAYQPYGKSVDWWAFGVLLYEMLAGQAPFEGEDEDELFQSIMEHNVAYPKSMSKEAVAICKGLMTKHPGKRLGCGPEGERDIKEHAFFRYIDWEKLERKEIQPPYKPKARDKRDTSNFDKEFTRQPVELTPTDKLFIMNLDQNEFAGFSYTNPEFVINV
# L1210 = assay: Antiproliferative activity against mouse L1210 cells […] by microculture tetrazolium assay; type: functional, cell-based; outline: as §2
# HT-29 = assay: Antiproliferative activity against human HT29 cells […] by microculture tetrazolium assay; type: functional, cell-based; outline: as §2
# [4] = biological target: T1, Serine/threonine-protein kinase Chk1 (Homo sapiens) (UniProt O14757); assay: Inhibition of Chk1 at 1 uM
# T1 sequence (whole entry): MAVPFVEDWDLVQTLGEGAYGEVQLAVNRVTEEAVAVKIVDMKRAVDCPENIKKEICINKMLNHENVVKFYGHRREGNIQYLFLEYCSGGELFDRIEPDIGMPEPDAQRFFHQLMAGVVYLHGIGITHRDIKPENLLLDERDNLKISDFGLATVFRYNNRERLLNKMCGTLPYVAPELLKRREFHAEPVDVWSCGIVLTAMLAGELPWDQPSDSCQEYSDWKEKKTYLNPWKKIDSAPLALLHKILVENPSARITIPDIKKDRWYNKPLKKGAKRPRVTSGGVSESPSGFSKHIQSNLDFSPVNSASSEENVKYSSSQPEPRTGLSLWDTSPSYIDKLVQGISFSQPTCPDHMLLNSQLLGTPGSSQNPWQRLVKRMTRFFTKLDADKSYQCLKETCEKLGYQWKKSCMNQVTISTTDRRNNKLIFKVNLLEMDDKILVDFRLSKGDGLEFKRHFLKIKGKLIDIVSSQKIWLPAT
# [5] = biological target: Proto-oncogene tyrosine-protein kinase Src (Homo sapiens) (UniProt P12931); assay: Inhibition of Src tyrosine kinase at 1 uM after 20 mins
# Sequence of Proto-oncogene tyrosine-protein kinase Src (Homo sapiens) (P12931 2-536 limits assumed): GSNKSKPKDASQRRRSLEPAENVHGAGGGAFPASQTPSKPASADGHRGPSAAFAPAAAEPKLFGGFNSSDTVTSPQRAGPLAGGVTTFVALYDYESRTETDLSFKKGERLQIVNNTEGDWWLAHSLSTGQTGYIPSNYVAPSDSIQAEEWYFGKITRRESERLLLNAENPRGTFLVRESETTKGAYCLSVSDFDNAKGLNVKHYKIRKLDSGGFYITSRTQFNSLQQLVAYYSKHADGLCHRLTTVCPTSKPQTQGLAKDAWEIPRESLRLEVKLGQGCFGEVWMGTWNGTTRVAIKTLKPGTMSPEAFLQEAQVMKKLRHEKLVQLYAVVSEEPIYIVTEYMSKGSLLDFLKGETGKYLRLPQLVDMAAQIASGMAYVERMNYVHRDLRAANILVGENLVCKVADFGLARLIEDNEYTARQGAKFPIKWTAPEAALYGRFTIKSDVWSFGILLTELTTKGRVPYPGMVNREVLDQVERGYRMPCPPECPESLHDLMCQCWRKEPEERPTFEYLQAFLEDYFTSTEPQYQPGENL
# [6] = biological target: T2, Serine/threonine-protein kinase Chk1 (Homo sapiens, UniProt O14757); assay: Inhibition of human Chk1
# T2 sequence (O14757 whole entry): T1 sequence (whole entry)
# Outline: (§3)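 Chk1 from a commercial source or purified as GST–Chk1 from baculovirus-infected Sf9 cells. Assay based on a published method. Percent inhibition determined at 10 µM; IC50 determined for selected compounds.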
# [7] = biological target: Protein kinase C alpha type (Homo sapiens) (UniProt P17252); assay: Inhibition of PKCalpha at 1 uM; outline: as §1
# [8] = biological target: Mitogen-activated protein kinase 1 (Homo sapiens) (UniProt P28482); assay: Inhibition of MAPK1 at 1 uM; outline: as §1
# Sequence of Mitogen-activated protein kinase 1 (Homo sapiens) (P28482 whole entry): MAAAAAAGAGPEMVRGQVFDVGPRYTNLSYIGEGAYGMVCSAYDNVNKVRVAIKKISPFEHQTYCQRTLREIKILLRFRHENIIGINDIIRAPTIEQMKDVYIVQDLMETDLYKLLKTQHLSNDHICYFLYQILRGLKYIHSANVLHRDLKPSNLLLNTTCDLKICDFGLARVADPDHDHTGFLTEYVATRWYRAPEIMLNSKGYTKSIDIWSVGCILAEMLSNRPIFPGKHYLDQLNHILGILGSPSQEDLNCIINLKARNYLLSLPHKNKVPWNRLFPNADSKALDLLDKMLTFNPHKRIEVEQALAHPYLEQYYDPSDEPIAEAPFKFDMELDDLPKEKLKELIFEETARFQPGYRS
# DU-145 = assay: Antiproliferative activity against human DU145 cells […] by microculture tetrazolium assay; type: functional, cell-based; outline: as §2
# [9] = biological target: Tyrosine-protein kinase Lck (Homo sapiens) (UniProt P06239); assay: Inhibition of LCK at 1 uM; outline: as §1
# Sequence of Tyrosine-protein kinase Lck (Homo sapiens) (P06239 2-509 limits assumed): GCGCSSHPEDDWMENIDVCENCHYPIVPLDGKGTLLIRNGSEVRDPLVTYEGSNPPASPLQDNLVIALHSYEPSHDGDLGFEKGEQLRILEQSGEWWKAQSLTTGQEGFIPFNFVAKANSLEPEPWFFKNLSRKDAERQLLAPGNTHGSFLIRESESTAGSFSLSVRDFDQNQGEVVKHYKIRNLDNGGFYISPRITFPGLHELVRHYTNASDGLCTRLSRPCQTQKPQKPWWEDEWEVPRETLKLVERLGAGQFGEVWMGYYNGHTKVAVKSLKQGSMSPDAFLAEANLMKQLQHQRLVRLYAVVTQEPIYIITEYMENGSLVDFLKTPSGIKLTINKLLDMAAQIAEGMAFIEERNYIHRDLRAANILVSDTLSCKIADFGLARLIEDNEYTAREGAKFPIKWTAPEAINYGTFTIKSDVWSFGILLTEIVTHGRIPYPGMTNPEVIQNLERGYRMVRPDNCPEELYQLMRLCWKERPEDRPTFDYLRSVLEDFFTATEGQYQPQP
# [10] = biological target: T1, Serine/threonine-protein kinase Chk1 (Homo sapiens); assay: Inhibition of human Chk1 at 10 uM; outline: as §3
# Homo sapiens [11] = organism: Homo sapiens; assay: Inhibition of FGFR3 at 1 uM; outline: as §1
# Homo sapiens [12] = organism: Homo sapiens; assay: Inhibition of GSK3 at 1 uM; outline: as §1
# Homo sapiens [13] = organism: Homo sapiens; assay: Inhibition of CAMK2 at 1 uM; outline: as §1
# [14] = biological target: T3, Protein kinase C epsilon type (Homo sapiens) (UniProt Q02156); assay: Inhibition of PKCepsilon at 1 uM; outline: as §1
# T3 sequence (whole entry): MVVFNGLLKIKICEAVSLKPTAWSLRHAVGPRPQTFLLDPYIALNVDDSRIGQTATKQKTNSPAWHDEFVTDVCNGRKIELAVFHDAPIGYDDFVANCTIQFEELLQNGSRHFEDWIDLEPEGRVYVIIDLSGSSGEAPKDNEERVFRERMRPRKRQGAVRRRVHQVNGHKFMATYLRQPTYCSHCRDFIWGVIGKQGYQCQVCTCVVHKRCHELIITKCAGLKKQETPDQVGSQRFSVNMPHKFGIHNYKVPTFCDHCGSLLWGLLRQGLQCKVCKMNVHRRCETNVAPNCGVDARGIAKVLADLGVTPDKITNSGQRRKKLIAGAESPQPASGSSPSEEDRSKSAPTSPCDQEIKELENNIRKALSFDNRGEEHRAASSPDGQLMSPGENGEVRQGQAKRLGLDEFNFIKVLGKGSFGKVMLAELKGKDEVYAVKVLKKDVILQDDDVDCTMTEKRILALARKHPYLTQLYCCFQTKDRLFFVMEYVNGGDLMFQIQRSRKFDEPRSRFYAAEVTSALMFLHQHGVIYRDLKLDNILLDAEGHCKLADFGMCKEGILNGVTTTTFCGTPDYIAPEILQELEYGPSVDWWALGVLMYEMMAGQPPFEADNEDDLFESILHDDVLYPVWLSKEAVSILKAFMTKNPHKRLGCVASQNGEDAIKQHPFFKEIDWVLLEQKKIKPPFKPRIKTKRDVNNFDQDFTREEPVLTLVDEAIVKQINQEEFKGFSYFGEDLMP
# [15] = biological target: Ribosomal protein S6 kinase beta-1 (Homo sapiens) (UniProt P23443); assay: Inhibition of P70S6K at 1 uM; outline: as §1
# Sequence of Ribosomal protein S6 kinase beta-1 (Homo sapiens) (P23443 whole entry, looked up): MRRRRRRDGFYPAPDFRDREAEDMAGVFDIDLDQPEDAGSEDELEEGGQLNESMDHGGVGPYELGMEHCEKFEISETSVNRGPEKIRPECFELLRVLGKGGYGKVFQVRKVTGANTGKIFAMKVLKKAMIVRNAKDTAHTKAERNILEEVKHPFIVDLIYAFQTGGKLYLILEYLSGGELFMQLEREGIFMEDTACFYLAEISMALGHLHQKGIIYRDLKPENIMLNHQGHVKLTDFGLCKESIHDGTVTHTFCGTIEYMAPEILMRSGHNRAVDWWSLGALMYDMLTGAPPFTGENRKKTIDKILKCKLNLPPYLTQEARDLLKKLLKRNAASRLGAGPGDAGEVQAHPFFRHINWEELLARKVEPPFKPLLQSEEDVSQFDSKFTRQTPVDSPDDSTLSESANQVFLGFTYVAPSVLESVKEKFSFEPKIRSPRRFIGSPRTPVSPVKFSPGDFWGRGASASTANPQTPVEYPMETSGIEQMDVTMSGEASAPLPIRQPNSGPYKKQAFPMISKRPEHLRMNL
# [16] = biological target: AMP-activated protein kinase, AMPK (Homo sapiens) (UniProt P54646+O43741+P54619+Q9UGJ0+Q9Y478+Q13131+Q9UGI9); assay: Inhibition of AMPK at 1 uM; type: protein-complex assay; outline: as §1
# Homo sapiens [17] = organism: Homo sapiens; assay: Inhibition of CK1 at 1 uM; outline: as §1
# [18] = biological target: Cyclin-dependent kinase 2 (Homo sapiens) (UniProt P24941); assay: Inhibition of CDK2/cyclin A at 1 uM; outline: as §1
# Homo sapiens [19] = organism: Homo sapiens; assay: Binding affinity to DNA assessed as melting temperature
# [20] = biological target: T4, DNA topoisomerase 1 (Homo sapiens) (UniProt P11387); assay: Inhibition of topoisomerase 1
# T4 sequence (whole entry): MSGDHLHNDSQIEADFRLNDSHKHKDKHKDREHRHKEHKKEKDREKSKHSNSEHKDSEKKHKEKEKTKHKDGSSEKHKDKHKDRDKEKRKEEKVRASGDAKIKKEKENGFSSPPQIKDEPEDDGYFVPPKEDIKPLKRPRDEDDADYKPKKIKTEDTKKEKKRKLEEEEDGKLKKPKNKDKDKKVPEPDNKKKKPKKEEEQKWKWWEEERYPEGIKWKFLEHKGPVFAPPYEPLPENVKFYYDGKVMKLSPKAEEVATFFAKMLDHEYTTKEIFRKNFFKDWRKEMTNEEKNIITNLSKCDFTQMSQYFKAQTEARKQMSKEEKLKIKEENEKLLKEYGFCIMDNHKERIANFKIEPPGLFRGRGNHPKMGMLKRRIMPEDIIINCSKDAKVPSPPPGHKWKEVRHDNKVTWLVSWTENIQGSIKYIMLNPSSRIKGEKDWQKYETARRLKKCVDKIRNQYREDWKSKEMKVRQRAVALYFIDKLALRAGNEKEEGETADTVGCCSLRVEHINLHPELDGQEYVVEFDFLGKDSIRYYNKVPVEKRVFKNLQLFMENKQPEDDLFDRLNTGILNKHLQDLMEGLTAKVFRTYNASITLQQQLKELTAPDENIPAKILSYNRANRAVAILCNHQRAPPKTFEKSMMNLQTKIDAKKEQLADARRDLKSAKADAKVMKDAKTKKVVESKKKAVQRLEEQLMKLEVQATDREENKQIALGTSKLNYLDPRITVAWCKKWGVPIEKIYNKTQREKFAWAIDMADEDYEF
# [21] = biological target: T4, DNA topoisomerase 1 (Homo sapiens); assay: Inhibition of topoisomerase 1 upto 50 uM
# Outline: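 DNA relaxation and DNA cleavage assays with topoisomerase I, run following published procedures, with compounds up to 50 µM.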
# Sequence of MAP kinase-activated protein kinase 2 (Homo sapiens) (P49137 whole entry, looked up): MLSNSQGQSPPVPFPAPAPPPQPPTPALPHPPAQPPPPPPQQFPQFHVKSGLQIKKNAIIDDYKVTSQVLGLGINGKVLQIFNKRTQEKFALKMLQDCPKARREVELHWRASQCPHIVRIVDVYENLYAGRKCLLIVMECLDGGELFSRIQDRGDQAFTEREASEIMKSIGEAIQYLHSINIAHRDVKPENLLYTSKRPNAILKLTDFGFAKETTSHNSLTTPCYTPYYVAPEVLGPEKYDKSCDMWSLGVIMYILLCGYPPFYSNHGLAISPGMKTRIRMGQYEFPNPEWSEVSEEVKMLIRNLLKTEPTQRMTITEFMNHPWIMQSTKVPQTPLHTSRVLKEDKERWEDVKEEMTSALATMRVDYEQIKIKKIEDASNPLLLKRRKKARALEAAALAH
IC50 (A549),IC50 (L1210),IC50 (HT-29),IC50 [6],IC50 (DU-145),inhibition [10],Activity (Homo sapiens [19]),Activity [20],Activity [21],SMILES,further results
20.9 µM,12.5 µM,29 µM,0.066 µM,21.7 µM,87.9%,–,–,–,O=C1NC(=O)c2c1c1c3cc(Br)ccc3[nH]c1c1cccn21,% activity [1]: 99%; % activity (Homo sapiens [2]): 103%; % activity [3]: 98%; % activity [4]: 14%; inhibition [5]: 22.3%; % activity [7]: 85%; % activity [8]: 88%; % activity [9]: 91%; % activity (Homo sapiens [11]): 50%; % activity (Homo sapiens [12]): 44%; % activity (Homo sapiens [13]): 55%; % activity [14]: 90%; % activity [15]: 26%; % activity [16]: 46%; % activity (Homo sapiens [17]): 104%; % activity [18]: 88%
> 100 µM,33 µM,> 100 µM,–,1.2 µM,–,inactive,inactive,inactive,CN1C(=O)c2c(n3cccc3c3[nH]c4ccccc4c23)C1=O,–
68.3 µM,41.2 µM,63.2 µM,–,–,55.6%,inactive,inactive,inactive,CN1C(=O)c2c(n3cccc3c3[nH]c4ccc(Cl)cc4c23)C1=O,–
16.1 µM,4.5 µM,27.8 µM,0.016 µM,15.1 µM,95.8%,–,–,–,O=C1NC(=O)c2c1c1c3cc(O)ccc3[nH]c1c1cccn21,inhibition [5]: 1.2%
67 µM,48.7 µM,88.3 µM,–,> 100 µM,7.1%,–,–,–,CN1C(=O)c2c(n3cccc3c3[nH]c4ccc(Br)cc4c23)C1=O,–
78.5 µM,> 100 µM,52.5 µM,–,56.1 µM,15.1%,–,–,–,CN1C(=O)c2c(n3cncc3c3c2c2cccnc2n3[C@@H]2O[C@H](CO)[C@@H](O)[C@H](O)[C@H]2O)C1=O,–
19.7 µM,29.2 µM,17.1 µM,3.6 µM,4.6 µM,76.6%,–,–,–,O=C1NC(=O)c2c1c1c3cccnc3[nH]c1c1cccn21,–
8.8 µM,5.4 µM,26.5 µM,–,–,54.1%,–,–,–,CN1C(=O)c2c(n3cccc3c3[nH]c4ccc(O)cc4c23)C1=O,–
28.9 µM,14.7 µM,30.4 µM,0.089 µM,27.4 µM,95.4%,inactive,inactive,inactive,O=C1NC(=O)c2c1c1c3cc(Cl)ccc3[nH]c1c1cccn21,% activity [1]: 75%; % activity (Homo sapiens [2]): 98%; % activity [3]: 79%; % activity [4]: 6%; inhibition [5]: 22.1%; % activity [7]: 75%; % activity [8]: 98%; % activity [9]: 92%; % activity (Homo sapiens [11]): 32%; % activity (Homo sapiens [12]): 39%; % activity (Homo sapiens [13]): 40%; % activity [14]: 86%; % activity [15]: 51%; % activity [16]: 29%; % activity (Homo sapiens [17]): 94%; % activity [18]: 69%
128 µM,> 100 µM,53 µM,–,64.8 µM,10.7%,inactive,inactive,inactive,CN1C(=O)c2c(n3ccnc3c3c2c2cccnc2n3[C@@H]2O[C@H](CO)[C@@H](O)[C@H](O)[C@H]2O)C1=O,–
7.4 µM,8.8 µM,9.7 µM,–,13.5 µM,11.6%,–,–,–,CN1C(=O)c2c(n3cncc3c3[nH]c4ncccc4c23)C1=O,–
18.1 µM,–,–,0.44 µM,13.1 µM,–,–,–,–,O=C1NC(=O)c2c1c1c3ccccc3[nH]c1n1cncc21 [ISOGRANULATIMIDE],–
11.4 µM,–,–,0.08 µM,2.8 µM,93.9%,–,–,–,O=C1NC(=O)c2c1c1[nH]cnc1c1[nH]c3ccccc3c21 [GRANULATIMIDE],–
35.6 µM,43.5 µM,30.6 µM,–,7.4 µM,36.1%,–,inactive,inactive,CN1C(=O)c2c(n3ccnc3c3[nH]c4ncccc4c23)C1=O,–
20 µM,42.7 µM,35.9 µM,–,22.7 µM,10.3%,inactive,inactive,inactive,CN1C(=O)c2c(n3cccc3c3[nH]c4ccc(OCc5ccccc5)cc4c23)C1=O,–
2 µM,3.1 µM,3.3 µM,0.024 µM,1.4 µM,85%,inactive,inactive,inactive,O=C1NC(=O)c2c1c1c3ccccc3[nH]c1c1cccn21,inhibition [5]: 32.5%
47.1 µM,4.9 µM,5.9 µM,–,1.9 µM,43.1%,inactive,inactive,inactive,CN1C(=O)c2c(c3c4ccccc4[nH]c3c3cc[nH]c23)C1=O,–
23.2 µM,27 µM,13.7 µM,0.64 µM,–,54.8%,–,–,–,O=C1NC(=O)c2c1c1c3cc(OCc4ccccc4)ccc3[nH]c1c1cccn21,–

# Source: ChEMBL document CHEMBL1149629 (Bioorg Med Chem, 2007)
